# Bioassay records deposited in PubChem by several laboratories.
# Only some compounds are listed: those with a hit (about 2.2% of all), similar ones and a draw of the others.
# IEC-6 tox: counter-screen for KLF5 inhibitors: cytotoxicity in IEC-6 cells. inhibition, % at 5 µM. actives 0.78% (n = 290,000). IEC-6 cytotoxicity, luminescence viability; in the data active = inhibition above about 22%;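 also: 0% = plate median of test compound wells and 100% = cytotoxic reference compound wells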
# b-catenin transl: beta-catenin nuclear translocation modulation | HeLa beta-catenin nuclear translocation, immunofluorescence imaging | AID 1665 | nuclear translocation activity, % at 5 µM | actives 0.3% (n = 190,000);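 active = nuclear translocation activity above 50% at 5 µM, with a well cell count of 50 or more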;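 also: per-cell ratio of nuclear to cytoplasmic median beta-catenin stain intensity; plate controls were DMSO negative control for no effect and GSK-3 inhibitor IX positive control for full effect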
#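 Test system: human HeLa cell line; Doses: 5 µM primary, 0.02–20 µM confirmation; Incubation: 24 h compound exposure, 37°C; Detection: beta-catenin immunofluorescence imaging with DAPI; Read-out: beta-catenin nuclear/cytoplasmic ratio, % activation.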
# BaF3 parental: reduces parental Ba/F3 cell viability, JAK2V617F counter-screen; CellTiter-Glo ATP luminescence; inhibition, % at 5.6 µM; actives 1.1% (n = 220,000); AID 1486;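 active = inhibition above a per-campaign cutoff, the mean inhibition of all tested compounds plus 3 SD, cut at about 27% in these data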;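 also: 0% = DMSO wells and 100% = JAK Inhibitor I control wells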
# Ba/F3 V617F tox: lowers viability of Ba/F3 cells expressing EpoR and JAK2V617F | ATP luminescence | actives 1.1% (n = 220,000) | inhibition, % at 5.6 µM | AID 1446;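 active = inhibition above the campaign mean plus 3 SD over all tested compounds, cut at about 24% in these data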;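 also: cytokine-independent growth of Ba/F3 cells driven by EpoR plus mutant JAK2; 0% = DMSO-treated cells and 100% = JAK inhibitor I control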
# APP 5UTR inh: APP translation inhibition; SH-SY5Y APP 5'UTR-luciferase reporter, luminescence; inhibition, % at 2 µM; actives 0.82% (n = 190,000);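 active = inhibition above a set limit, derived from the sample mean plus 3 SD, cut at about 45% in these data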
# MT stabilize HCS: stabilizes microtubules in HeLa cells; HeLa tubulin immunostaining HCS, 24 h; share of cells brighter than vehicle mean+2SD; % tubulin-high responders, % at 10 µM; AID 2205; actives 0.83% (n = 200,000);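 active = plate Z-score above 3 for both tubulin-high and condensed-nucleus cell shares, with cell loss under 80%, at 10 µM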;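 also: anti alpha tubulin signal scored within the nucleus-defined area of each cell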
# BaF3 tox 2: reduces parental Ba/F3 viability, JAK2V617F counter-screen | CellTiter-Glo luminescence; cells kept alive by added IL-3 | shares compounds with Ba/F3 V617F tox | actives 31% (n = 580) | AID 1520 | inhibition, % at 5.6 µM;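 active = cell growth inhibition above the hit limit set in the earlier mutant JAK2 cell screen, cut at about 27% in these data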;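 also: plate controls were DMSO-treated cells for no effect and JAK Inhibitor I control wells for full effect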
# JAK2V617F confrm: Ba/F3 EpoR-JAK2V617F viability loss, confirmation; inhibition, % at 5.6 µM; CellTiter-Glo luminescence; shares compounds with Ba/F3 V617F tox; AID 1521; actives 66% (n = 580);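 active = mean inhibition above the hit cutoff derived in the earlier primary screen, cut at about 25% in these data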;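 also: 0% = DMSO-treated cells and 100% = JAK inhibitor I control wells; higher means lower luminescence from reduced cell ATP and viability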
# * marks the source's active call; other numbers are inactive results; x = no result shown.
SMILES,IEC-6 tox,b-catenin transl,BaF3 parental,Ba/F3 V617F tox,APP 5UTR inh,MT stabilize HCS,BaF3 tox 2,JAK2V617F confrm
O=C(NCCCCCCNC(=O)OCCO)OCCO,5,0,5,84*,-10,3,-5,7
CCN(CC)S(=O)(=O)c1cccc(-n2c(O)c(C=Nc3ccccc3C(=O)O)c3ccccc3c2=O)c1,17,-1,10,26*,x,x,9,55*
O=C(O)c1ccccc1Nc1ccccc1C(=O)O,6,x,5,5,2,3,x,x
COc1ccccc1NC(=O)CSc1nnc(C2CCCCC2)n1-c1ccccc1,-3,0,-2,30*,x,x,-2,22
CCCn1c(SCC(=O)NC2CCCc3ccccc32)n[nH]c1=O (centres undefined),1,-4,8,57*,-2,4,-2,-3
C#CCSc1nsc(SCC#C)c1C#N,-1,-2,6,45*,7,5,-4,72*
Cc1c(C(=O)OCC(C)C)[nH]c2c1C(=O)CC(c1cccs1)C2 (centres undefined),11,295*,8,24*,59*,13*,59*,88*
COC(=O)c1ccccc1NC(=O)CSc1[nH]c(=O)cc(C)c1C#N,5,0,12,0,-18,2,x,x
O=C(Cc1ccccc1)Nc1ccc(Cl)cn1,3,x,x,x,x,x,x,x
CCCCCCCCCCOC(=O)Cn1c(COc2ccccc2C)[n+](C)c2ccccc21,8,x,x,x,x,x,x,x
Cc1ccc(-n2ncc3c(=O)n(CC(=O)N(C(C)C)C(C)C)cnc32)cc1,-6,x,x,x,x,x,x,x
O=C(CCl)N(C/C=C/c1ccccc1)c1ccc2c(c1)OCCO2,4,1,5,40*,-19,6,20,94*
Cc1ccc(Nc2nc(N)nc(CN3CCCCCC3)n2)c(C)c1,-2,1,8,5,-4,3,x,x
CCOC(=O)C1C(=O)OC(C)(C)C1C(C)C(=O)c1ccc(C)cc1C (centres undefined),3,-2,2,-1,9,7,x,x
COc1ccc(-n2nc(C(=O)NCC(=O)NCCCN3CC(C)CC(C)C3)c3ccccc3c2=O)cc1Cl (centres undefined),0,x,x,x,x,x,x,x
O=C(N=C1SC2CS(=O)(=O)CC2N1c1ccc(Br)cc1)C1CCCO1 (centres undefined),-10,x,x,x,x,x,x,x
Cc1ccccc1N1CCN(Cc2c[nH]c3ccccc23)CC1,2,x,2,35*,15,3,-5,29*
CCOc1ccc(CCNC(=O)Cn2cccc2C(=O)c2ccccc2)cc1OCC,-1,-5,2,1,19,4,x,x
Cc1ccccc1NC(=S)NC(=O)COc1ccccc1C,6,x,x,x,x,x,x,x
Nc1c(-c2ccccc2)cnn1-c1ccc(C(=O)O)cc1,0,x,1,53*,-137,2,-3,-2
Fc1ccc(CSc2ncnc3sc4c(c23)CCCC4)cc1,-4,0,2,99*,-3,2,-3,0
OCCSc1nnc(Nc2ccccc2)s1,-2,1,-1,65*,-16,6,-7,-9
Cc1nn2c(-c3ccc(S(=O)(=O)N4CCN(C)CC4)o3)nnc2c2ccccc12,4,x,x,x,x,x,x,x
Cc1cc(NC(=S)N(Cc2cccc(Br)c2)CC2CCC(C(=O)O)CC2)ccc1Cl (centres undefined),2,-2,25,29*,-22,2,27*,38*
Cc1noc(NC(=O)c2ccc(Cl)c(Cl)c2)c1Cl,6,0,4,29*,-1,3,-2,47*
CCOc1ccc(CCNC(=O)Cn2ccc3ccccc3c2=O)cc1OCC,4,-1,1,101*,-10,4,-1,5
Cc1[nH]c2ccc(F)cc2c1CCN(Cc1ccncc1)C(=S)Nc1cccc(F)c1,4,0,25,27*,21,2,29*,47*
COc1ccccc1N1CCc2c(C)nc3c(OC)cccc3c21,11,-5,11,45*,x,0,8,50*
